Measurements collected from several papers.
Compare with care: the assays were run in different laboratories. pIC50, pKi: −log10 of the molar value.
Target: Cytochrome P450 2C9 (CYP2C9, Homo sapiens, UniProt P11712)
Read-out: enzyme activity
Action: inhibitor

Structure (SMILES)	assay	test system	setting	endpoint	result
Ic1ccc(CSCn2ccnc2)cc1		MFC	30 min, pH 7.4	pIC50	6.81
C[C@H]1CN(c2n[nH]c3nc(N[C@H]4CC[C@H](NS(=O)(=O)CCC(F)(F)F)CC4)ncc23)CCO1				pIC50	< 4.00
CCc1cc(/C(C)=N/OCc2ccc(C3CCCCC3)c(C(F)(F)F)c2)ccc1CN1CC(C(=O)O)C1		human, liver microsomes	20 min	pIC50	~5.89
C=CC(=O)Nc1cc(Nc2nccc(Nc3cc(Cl)c(F)cc3C(C)(C)O)n2)c(OC)cc1N1CC[C@@H](N(C)C)C1		human, liver microsomes		pIC50	< 4.52
Nc1nc(N)c2nc(CNc3ccc(C(=O)c4ccccc4)cc3)cnc2n1	luciferase			pIC50	4.60
C[C@@H](c1ccc2nccn2c1)n1nnc2ncc(-c3cnn(C)c3)nc21		human, liver microsomes	pH 7.4	pIC50	5.33
Cc1ccc2nc(-c3ccccc3)c(CNc3ccc(F)cc3)n2c1				pIC50	6.39
COc1ccc2c(Cc3ccccc3F)c3[n+](cc2c1OC)CCc1cc2c(cc1-3)OCO2				pIC50	< 5.00
CCCOC(=O)C1CCN(C(=O)c2ccc(N(C)Cc3cnc4nc(N)nc(N)c4n3)cc2)CC1	luciferase			pIC50	5.26
Cc1cc(C)c2c(c1)[C@@H](N(Cc1cc(C(F)(F)F)cc(C(F)(F)F)c1)c1nnn(C)n1)CCCN2C[C@H]1CC[C@H](C(=O)O)CC1		human, liver microsomes	pH 7.4	pKi	6.24
Nc1nc(N)c2nc(CNc3ccc(C(=O)NCCc4ccccc4)cc3)cnc2n1	luciferase			pIC50	4.73
COc1ccn2c(Nc3ccccc3F)c(-c3ccncn3)nc2c1				pIC50	6.39
COc1ccc2c(Cc3ccccc3F)c3n(c(=O)c2c1OC)CCc1cc2c(cc1-3)OCO2				pIC50	< 5.00
O=C(NCCN1CCCC1)c1cc(-c2ccc(CN3CCOCC3)cc2)nc2ccc(F)cc12		human, liver microsomes		pIC50	< 4.00
Cc1cc2c(F)c(Oc3ncnn4cc(OC[C@@H](C)O)c(C)c34)ccc2[nH]1	fluorescence		15 min	pIC50	5.86
